Measurements reported in ChEMBL document CHEMBL1139138, “Pyrrolidine-constrained phenethylamines: The design of potent, selective, and pharmacologically efficacious dipeptidyl peptidase IV (DPP4) inhibitors from a lead-like screening hit” (Bioorg Med Chem Lett, 2007).

Legend:
Dipeptidyl peptidase 8 = Dipeptidyl peptidase 8 (Homo sapiens, UniProt Q6V1X1); assay: Inhibition of human DPP8
Dipeptidyl peptidase 9 = Dipeptidyl peptidase 9 (Homo sapiens, UniProt Q86TI2); assay: Inhibition of human DPP9
Chain of Dipeptidyl peptidase 9 (Q86TI2 whole entry): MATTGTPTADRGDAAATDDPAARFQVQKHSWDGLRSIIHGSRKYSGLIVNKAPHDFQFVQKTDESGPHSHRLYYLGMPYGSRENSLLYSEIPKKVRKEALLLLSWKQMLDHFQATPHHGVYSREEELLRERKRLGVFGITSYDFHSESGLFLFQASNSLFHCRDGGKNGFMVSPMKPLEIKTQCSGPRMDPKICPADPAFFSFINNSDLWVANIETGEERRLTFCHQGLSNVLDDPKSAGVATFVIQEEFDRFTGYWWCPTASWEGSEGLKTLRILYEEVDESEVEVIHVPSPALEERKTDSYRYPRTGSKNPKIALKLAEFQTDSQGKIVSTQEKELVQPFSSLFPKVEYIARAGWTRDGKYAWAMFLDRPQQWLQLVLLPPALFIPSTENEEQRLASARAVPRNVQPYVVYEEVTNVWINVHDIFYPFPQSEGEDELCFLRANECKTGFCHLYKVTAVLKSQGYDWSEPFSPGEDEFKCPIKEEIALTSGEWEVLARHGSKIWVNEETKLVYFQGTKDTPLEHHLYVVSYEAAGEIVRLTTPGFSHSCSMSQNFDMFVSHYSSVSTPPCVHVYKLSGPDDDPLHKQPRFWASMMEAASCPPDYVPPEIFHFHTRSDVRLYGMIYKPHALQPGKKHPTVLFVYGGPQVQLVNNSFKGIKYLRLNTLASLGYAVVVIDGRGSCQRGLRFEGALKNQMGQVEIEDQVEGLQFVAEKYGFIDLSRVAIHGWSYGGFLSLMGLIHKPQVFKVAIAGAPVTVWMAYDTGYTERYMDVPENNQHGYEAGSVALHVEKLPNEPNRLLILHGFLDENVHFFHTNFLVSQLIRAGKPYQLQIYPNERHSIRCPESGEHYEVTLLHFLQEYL

Prolyl endopeptidase FAP = molecular target: T1, Prolyl endopeptidase FAP (Homo sapiens, UniProt Q12884); assay: Inhibition of human FAPalpha
T1 sequence (Q12884 whole entry): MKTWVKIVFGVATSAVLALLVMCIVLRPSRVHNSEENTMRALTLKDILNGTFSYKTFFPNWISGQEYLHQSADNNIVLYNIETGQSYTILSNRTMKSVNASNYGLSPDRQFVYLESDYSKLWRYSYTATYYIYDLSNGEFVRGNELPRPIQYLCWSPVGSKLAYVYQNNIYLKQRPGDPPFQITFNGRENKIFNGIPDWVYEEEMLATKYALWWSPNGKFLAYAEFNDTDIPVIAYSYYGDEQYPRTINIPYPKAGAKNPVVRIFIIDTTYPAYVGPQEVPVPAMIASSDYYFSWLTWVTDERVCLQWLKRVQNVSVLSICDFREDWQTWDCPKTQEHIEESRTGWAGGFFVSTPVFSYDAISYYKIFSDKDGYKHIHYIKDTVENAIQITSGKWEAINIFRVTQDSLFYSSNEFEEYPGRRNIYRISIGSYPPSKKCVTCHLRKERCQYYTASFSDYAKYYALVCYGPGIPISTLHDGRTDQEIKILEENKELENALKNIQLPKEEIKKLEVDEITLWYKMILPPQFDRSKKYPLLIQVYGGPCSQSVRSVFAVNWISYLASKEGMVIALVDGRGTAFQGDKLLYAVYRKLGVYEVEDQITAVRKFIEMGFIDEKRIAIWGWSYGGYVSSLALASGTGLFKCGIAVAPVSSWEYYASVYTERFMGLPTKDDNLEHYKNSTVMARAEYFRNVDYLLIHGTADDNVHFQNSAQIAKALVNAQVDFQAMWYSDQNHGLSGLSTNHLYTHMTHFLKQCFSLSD

Prolyl endopeptidase = molecular target: T2, Prolyl endopeptidase (Homo sapiens, UniProt P48147); assay: Inhibition of human POP
T2 sequence (P48147 whole entry): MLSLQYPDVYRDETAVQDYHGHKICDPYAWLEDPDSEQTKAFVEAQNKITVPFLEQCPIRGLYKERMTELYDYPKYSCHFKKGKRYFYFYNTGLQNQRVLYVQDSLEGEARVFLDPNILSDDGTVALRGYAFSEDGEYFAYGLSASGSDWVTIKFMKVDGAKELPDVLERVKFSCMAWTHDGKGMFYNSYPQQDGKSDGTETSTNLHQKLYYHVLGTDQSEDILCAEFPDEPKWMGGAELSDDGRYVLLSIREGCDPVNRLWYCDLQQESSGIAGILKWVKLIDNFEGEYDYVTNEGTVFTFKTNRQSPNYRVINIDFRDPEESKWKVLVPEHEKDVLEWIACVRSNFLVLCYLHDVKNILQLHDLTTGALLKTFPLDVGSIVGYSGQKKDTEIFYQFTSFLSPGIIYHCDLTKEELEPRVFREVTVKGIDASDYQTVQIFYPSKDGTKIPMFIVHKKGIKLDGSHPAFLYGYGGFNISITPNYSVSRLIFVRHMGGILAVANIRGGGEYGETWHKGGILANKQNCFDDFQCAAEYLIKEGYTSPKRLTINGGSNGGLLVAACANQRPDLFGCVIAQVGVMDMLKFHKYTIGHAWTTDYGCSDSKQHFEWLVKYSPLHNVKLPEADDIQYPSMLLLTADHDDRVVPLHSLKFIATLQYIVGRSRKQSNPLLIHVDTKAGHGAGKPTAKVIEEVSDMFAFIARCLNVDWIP

[1] = Half life in rat liver microsome; assay type: ADME; conditions: liver microsomes
How it was run: (§1)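 Stability on incubation with rat or human liver microsomes, expressed as half-life.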

[2] = Half life in human liver microsome; assay type: ADME; conditions: liver microsomes; how it was run: as §1
Cytochrome P450 2D6 = Cytochrome P450 2D6 (Homo sapiens, UniProt P10635); assay: Inhibition of CYP2D6; assay type: ADME
Chain of Cytochrome P450 2D6 (P10635 whole entry): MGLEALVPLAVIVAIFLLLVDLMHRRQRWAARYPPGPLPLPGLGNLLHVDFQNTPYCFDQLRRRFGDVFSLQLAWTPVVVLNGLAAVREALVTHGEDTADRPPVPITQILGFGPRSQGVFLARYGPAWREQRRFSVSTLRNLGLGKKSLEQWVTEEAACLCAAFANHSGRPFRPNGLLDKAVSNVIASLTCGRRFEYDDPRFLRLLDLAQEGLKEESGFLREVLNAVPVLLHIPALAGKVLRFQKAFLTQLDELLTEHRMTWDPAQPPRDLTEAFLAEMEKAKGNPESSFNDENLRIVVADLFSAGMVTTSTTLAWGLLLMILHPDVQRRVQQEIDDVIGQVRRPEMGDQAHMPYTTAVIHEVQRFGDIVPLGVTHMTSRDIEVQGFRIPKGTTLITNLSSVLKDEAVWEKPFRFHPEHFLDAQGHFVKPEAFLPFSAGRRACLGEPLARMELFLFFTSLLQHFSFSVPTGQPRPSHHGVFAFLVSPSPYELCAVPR

Cytochrome P450 3A4 = Cytochrome P450 3A4 (Homo sapiens, UniProt P08684); assay: Inhibition of CYP3A4; assay type: ADME
Chain of Cytochrome P450 3A4 (P08684 whole entry): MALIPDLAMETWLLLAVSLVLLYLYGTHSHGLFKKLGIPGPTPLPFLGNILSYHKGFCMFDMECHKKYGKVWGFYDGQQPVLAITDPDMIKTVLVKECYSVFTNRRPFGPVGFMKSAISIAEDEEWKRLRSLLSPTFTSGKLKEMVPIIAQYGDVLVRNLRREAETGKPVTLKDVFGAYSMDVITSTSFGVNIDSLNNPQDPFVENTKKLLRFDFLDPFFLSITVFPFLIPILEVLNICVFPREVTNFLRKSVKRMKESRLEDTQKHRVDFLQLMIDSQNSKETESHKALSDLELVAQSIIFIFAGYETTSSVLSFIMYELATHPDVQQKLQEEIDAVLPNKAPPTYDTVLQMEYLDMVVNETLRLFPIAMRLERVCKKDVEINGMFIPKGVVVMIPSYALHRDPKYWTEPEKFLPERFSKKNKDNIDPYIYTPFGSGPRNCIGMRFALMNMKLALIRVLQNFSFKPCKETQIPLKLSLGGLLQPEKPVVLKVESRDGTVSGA

[3] = Plasma clearance in Sprague-Dawley rat at 5 mg/kg, po; assay type: ADME, organism-based; parameters: dose 5 mg/kg, route oral
How it was run: (§2)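 Pharmacokinetics in rat dosed at 5 mg/kg and in dog and monkey dosed at 2.5 mg/kg. Cmax, t1/2 (terminal) and AUC were taken from oral dosing. F is oral bioavailability. Vss is volume of distribution at steady state.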

Rattus norvegicus [4] = assay: Volume of distribution at steady state in Sprague-Dawley rat at 5 mg/kg, po; assay type: ADME, organism-based; parameters: dose 5 mg/kg, route oral; conditions: in vivo; how it was run: as §2
[5] = Cmax in Sprague-Dawley rat at 5 mg/kg, po; assay type: ADME, organism-based; parameters: dose 5 mg/kg, route oral; conditions: in vivo; how it was run: as §2
[6] = Half life in Sprague-Dawley rat at 5 mg/kg, po; assay type: ADME, organism-based; parameters: dose 5 mg/kg, route oral; conditions: in vivo; how it was run: as §2
Rattus norvegicus [7] = assay: AUC in Sprague-Dawley rat at 5 mg/kg, po; assay type: ADME, organism-based, Plasma; parameters: dose 5 mg/kg, route oral; conditions: in vivo; how it was run: as §2
[8] = Oral bioavailability in Sprague-Dawley rat at 5 mg/kg, po; assay type: ADME, organism-based; conditions: in vivo; how it was run: as §2
Dipeptidyl peptidase 4 [9] = molecular target: T3, Dipeptidyl peptidase 4 (Homo sapiens, UniProt P27487); assay: Inhibition of human DPP4 by tight binding assay
T3 sequence (P27487 whole entry): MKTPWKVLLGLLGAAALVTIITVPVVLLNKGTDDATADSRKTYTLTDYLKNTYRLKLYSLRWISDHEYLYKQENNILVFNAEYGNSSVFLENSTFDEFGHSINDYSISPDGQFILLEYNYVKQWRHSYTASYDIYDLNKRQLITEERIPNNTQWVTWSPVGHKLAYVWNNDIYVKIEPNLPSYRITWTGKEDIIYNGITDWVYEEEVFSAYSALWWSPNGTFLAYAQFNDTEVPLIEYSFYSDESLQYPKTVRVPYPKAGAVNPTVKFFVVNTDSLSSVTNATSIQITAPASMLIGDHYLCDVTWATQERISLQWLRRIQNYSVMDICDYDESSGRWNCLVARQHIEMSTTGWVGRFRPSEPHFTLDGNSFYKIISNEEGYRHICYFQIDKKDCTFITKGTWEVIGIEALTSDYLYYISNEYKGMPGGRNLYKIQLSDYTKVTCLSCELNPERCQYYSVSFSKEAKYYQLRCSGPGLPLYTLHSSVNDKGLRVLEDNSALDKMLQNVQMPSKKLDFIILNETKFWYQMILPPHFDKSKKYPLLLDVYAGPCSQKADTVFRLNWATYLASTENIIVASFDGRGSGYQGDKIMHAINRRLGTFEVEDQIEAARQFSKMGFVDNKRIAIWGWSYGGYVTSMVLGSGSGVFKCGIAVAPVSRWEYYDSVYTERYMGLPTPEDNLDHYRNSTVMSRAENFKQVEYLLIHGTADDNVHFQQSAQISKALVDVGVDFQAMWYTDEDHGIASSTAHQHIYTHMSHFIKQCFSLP

Dipeptidyl peptidase 4 [10] = molecular target: T3, Dipeptidyl peptidase 4; assay: Inhibition of human DPP4 in presence of rat plasma protein; assay type: cell-free
Cytochrome P450 2C9 = Cytochrome P450 2C9 (Homo sapiens, UniProt P11712); assay: Inhibition of CYP2C9; assay type: ADME
Chain of Cytochrome P450 2C9 (P11712 whole entry): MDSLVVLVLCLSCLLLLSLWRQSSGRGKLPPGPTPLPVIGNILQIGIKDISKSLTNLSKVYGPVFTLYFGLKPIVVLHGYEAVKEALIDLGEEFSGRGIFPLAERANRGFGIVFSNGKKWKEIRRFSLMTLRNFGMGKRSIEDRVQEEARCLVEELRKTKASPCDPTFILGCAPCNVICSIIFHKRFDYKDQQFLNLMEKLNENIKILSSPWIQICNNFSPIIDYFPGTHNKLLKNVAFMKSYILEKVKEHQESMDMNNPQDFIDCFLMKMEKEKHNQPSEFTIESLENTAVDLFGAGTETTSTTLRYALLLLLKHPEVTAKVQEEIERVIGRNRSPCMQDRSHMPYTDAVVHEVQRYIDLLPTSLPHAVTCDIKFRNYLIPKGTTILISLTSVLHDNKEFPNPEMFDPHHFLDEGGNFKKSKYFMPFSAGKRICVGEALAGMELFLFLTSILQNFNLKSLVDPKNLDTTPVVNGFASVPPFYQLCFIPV

[11] = Plasma clearance in dog at 2.5 mg/kg, po; assay type: ADME, organism-based, Canis lupus familiaris; parameters: dose 2.5 mg/kg, route oral; how it was run: as §2
[12] = Cmax in dog at 2.5 mg/kg, po; assay type: ADME, organism-based, Canis lupus familiaris; parameters: dose 2.5 mg/kg, route oral; conditions: in vivo; how it was run: as §2
[13] = Half life in dog at 2.5 mg/kg, po; assay type: ADME, organism-based, Canis lupus familiaris; parameters: dose 2.5 mg/kg, route oral; conditions: in vivo; how it was run: as §2
Canis familiaris = assay: AUC in dog at 2.5 mg/kg, po; assay type: ADME, organism-based, Canis lupus familiaris, Plasma; parameters: dose 2.5 mg/kg, route oral; conditions: in vivo; how it was run: as §2
[14] = Oral bioavailability in dog at 2.5 mg/kg, po; assay type: ADME, organism-based, Canis lupus familiaris; conditions: in vivo; how it was run: as §2
Rattus norvegicus [15] = assay: Reduction of glucose level in ZDF rat at 0.3 mg/kg, po by […]; assay type: functional; parameters: scale not given: the % may be the effect or the level left
How it was run: (§3)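 Female Zucker diabetic fatty rats, 10 weeks old, fasted overnight (n = 10/group). They were dosed orally with vehicle or inhibitor at 0.3, 1 or 3 mg/kg at t = −240 min and allowed to feed at t = 0. Blood glucose lowering was measured relative to vehicle.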

Rattus norvegicus [16] = assay: Reduction of glucose level in ZDF rat at 1 mg/kg, po […]; assay type: functional; parameters: scale not given: the % may be the effect or the level left; how it was run: as §3
Rattus norvegicus [17] = assay: Reduction of glucose level in ZDF rat at 3 mg/kg, po […]; assay type: functional; parameters: scale not given: the % may be the effect or the level left; how it was run: as §3
[18] = Plasma concentration in ZDF rat at 1 mg/kg after 240 mins; assay type: ADME, organism-based; parameters: dose 1 mg/kg
How it was run: (§4)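 Female ZDF rats, 10 weeks old, fasted overnight and dosed orally at 1 mg/kg four hours before feeding (t = 0). Plasma drug concentration and the matching plasma DPP4 inhibition were determined at t = 0 and t = 240 min.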

Rattus norvegicus [19] = assay: Inhibition of DPP4 in ZDF rat at 1 mg/kg after 240 mins; assay type: functional; conditions: 4 h; how it was run: as §4

Chain of Dipeptidyl peptidase 8 (Q6V1X1 whole entry): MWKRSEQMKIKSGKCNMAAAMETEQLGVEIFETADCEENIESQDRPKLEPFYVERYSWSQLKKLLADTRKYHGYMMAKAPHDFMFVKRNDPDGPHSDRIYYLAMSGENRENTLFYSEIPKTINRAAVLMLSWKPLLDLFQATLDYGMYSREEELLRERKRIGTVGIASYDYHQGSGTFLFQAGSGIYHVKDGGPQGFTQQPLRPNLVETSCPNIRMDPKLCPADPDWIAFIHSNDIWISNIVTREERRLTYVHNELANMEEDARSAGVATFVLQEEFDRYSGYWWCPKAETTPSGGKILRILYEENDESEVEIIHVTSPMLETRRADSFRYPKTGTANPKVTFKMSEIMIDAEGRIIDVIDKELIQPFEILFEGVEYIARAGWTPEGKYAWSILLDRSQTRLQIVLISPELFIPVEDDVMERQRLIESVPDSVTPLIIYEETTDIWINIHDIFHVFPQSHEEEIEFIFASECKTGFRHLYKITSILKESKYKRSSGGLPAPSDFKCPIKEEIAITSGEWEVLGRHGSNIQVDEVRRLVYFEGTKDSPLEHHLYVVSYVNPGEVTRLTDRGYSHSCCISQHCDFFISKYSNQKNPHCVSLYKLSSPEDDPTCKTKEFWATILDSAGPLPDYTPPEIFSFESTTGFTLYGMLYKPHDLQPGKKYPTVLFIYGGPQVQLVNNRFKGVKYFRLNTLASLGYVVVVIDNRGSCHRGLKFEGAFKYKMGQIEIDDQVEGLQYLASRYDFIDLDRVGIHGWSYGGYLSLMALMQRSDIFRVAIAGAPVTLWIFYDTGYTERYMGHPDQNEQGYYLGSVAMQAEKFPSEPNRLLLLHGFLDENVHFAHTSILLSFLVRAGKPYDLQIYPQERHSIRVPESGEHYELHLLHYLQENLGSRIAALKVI

Row | Compound | half-life [1] [h] | half-life [2] [h] | CL/F [3] [mL/min/kg] | Vdss (Rattus norvegicus [4]) [L/kg] | Cmax [5] [ng/mL] | half-life [6] [h] | AUC (Rattus norvegicus [7]) [ng·h/mL] | bioavailability [8] [%] | further results
1 | NC1CN(c2cc(-c3cccc(C(=O)O)c3)ncn2)CC1c1cc(F)c(F)cc1F (centres undefined) | > 3 | > 3 | 18.3 | 1.78 | 176 | 6.8 | 652 | 18 | Ki (Dipeptidyl peptidase 8): > 3 µM; Ki (Dipeptidyl peptidase 9): > 3 µM; Ki (Prolyl endopeptidase FAP): > 30 µM; Ki (Prolyl endopeptidase): > 30 µM; IC50 (Cytochrome P450 2D6): > 10 µM; IC50 (Cytochrome P450 3A4): > 10 µM
2 | CN(C)C(=O)c1cccc(-c2cc(N3CC(N)C(c4cc(F)c(F)cc4F)C3)ncn2)c1 (centres undefined) | > 3 | > 3 | 12.2 | 1.77 | 1270 | 3.5 | 3140 | 42 | –
3 | NC1CN(c2cc(-c3cccc(S(=O)(=O)N4CCOCC4)c3)ncn2)CC1c1cc(F)c(F)cc1F (centres undefined) | > 3 | > 3 | 34.8 | 1.84 | 347 | 1.1 | 515 | 21 | Ki (Dipeptidyl peptidase 4 [9]): 0.0032 µM; Ki (Dipeptidyl peptidase 4 [10]): 0.0017 µM; Ki (Prolyl endopeptidase FAP): > 30 µM; Ki (Prolyl endopeptidase): > 30 µM; IC50 (Cytochrome P450 2D6): > 10 µM; IC50 (Cytochrome P450 2C9): > 10 µM; IC50 (Cytochrome P450 3A4): > 10 µM
4 | CS(=O)(=O)c1cc(F)cc(-c2cc(N3CC(N)C(c4cc(F)c(F)cc4F)C3)ncn2)c1 (centres undefined) | > 3 | > 3 | – | – | – | – | – | – | –
5 | CS(=O)(=O)c1cccc(-c2ncnc(N3CC(N)C(c4cc(F)c(F)cc4F)C3)n2)c1 (centres undefined) | > 3 | > 3 | 2.5 | 1.15 | 1970 | 5.5 | 24400 | 74 | Ki (Prolyl endopeptidase FAP): > 30 µM; Ki (Prolyl endopeptidase): > 30 µM; IC50 (Cytochrome P450 2D6): > 10 µM; IC50 (Cytochrome P450 2C9): > 10 µM; IC50 (Cytochrome P450 3A4): > 10 µM; CL/F [11]: 3.5 mL/min/kg; Cmax [12]: 691 ng/mL; half-life [13]: 14.9 h; AUC (Canis familiaris): 12200 ng·h/mL; bioavailability [14]: 100%; Activity (Rattus norvegicus [15]): -32%; Activity (Rattus norvegicus [16]): -39%; Activity (Rattus norvegicus [17]): -37%; concentration at 4 h [18]: 373 ng/mL; inhibition in vivo at 1 mg/kg (Rattus norvegicus [19]): > 98%
6 | CS(=O)(=O)c1cccc(-c2cc(N3CC(N)C(c4cc(F)c(F)cc4F)C3)ncn2)c1 (centres undefined) | > 3 | > 3 | 4.33 | 1.44 | 1810 | 3.8 | 22000 | 110 | Ki (Prolyl endopeptidase FAP): > 30 µM; Ki (Prolyl endopeptidase): > 30 µM
7 | Cl.NC1CN(c2cc(-c3ccsc3)ncn2)CC1c1cc(F)c(F)cc1F (centres undefined) | > 3 | > 3 | – | – | – | – | – | – | IC50 (Cytochrome P450 2D6): 1.1 µM

More lines, main results first:

Row | half-life [1] [h] | half-life [2] [h] | CL/F [3] [mL/min/kg] | Vdss (Rattus norvegicus [4]) [L/kg] | Cmax [5] [ng/mL] | half-life [6] [h] | AUC (Rattus norvegicus [7]) [ng·h/mL] | bioavailability [8] [%] | Compound | further results
8 | > 3 | > 3 | – | – | – | – | – | – | NC1CN(c2cc(-c3ccc(C(=O)O)cc3)ncn2)CC1c1cc(F)c(F)cc1F (centres undefined) | –
9 | > 3 | > 3 | – | – | – | – | – | – | NC1CN(c2cc(-c3ccccc3)ncn2)CC1c1cc(F)c(F)cc1F (centres undefined) | –
10 | > 3 | > 3 | – | – | – | – | – | – | NC1CN(Cc2ccccc2)CC1c1ccc(Cl)cc1Cl (centres undefined) | –
11 | > 3 | > 3 | – | – | – | – | – | – | NC1CN(c2ccccn2)CC1c1ccc(Cl)cc1Cl (racemic) | –
12 | > 3 | > 3 | – | – | – | – | – | – | NC1CN(c2ncccn2)CC1c1ccc(Cl)cc1Cl (racemic) | –
13 | > 3 | > 3 | – | – | – | – | – | – | COc1ccc(-c2cnc(N3CC(N)C(c4ccc(Cl)cc4Cl)C3)nc2)cc1 (racemic) | –
14 | > 3 | > 3 | – | – | – | – | – | – | Cc1ccc(S(=O)(=O)N2CC(N)C(c3ccc(Cl)cc3Cl)C2)cc1 (racemic) | –
